Laboratory results from ChEMBL document CHEMBL4513216, “Probing the Open Global Health Chemical Diversity Library for Multistage-Active Starting Points for Next-Generation Antimalarials” (ACS Infect Dis, 2020).

Assay: Toxicity liver stage against HepG2, at 10uM
Type: cell-based
Design: test concentration 10 uM, cell line HepG2-A16-CD81EGFP
Details: human, HepG2-A16-CD81EGFP cells; read-out: INHIBITION
Procedure, shortened: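 Uninfected HepG2-A16-CD81EGFP cells, 3 × 10^3 per well, 1536-well, plated on prespotted compound at 10 μM final, parasite-free screening media added to match infected plates; puromycin 10 μM positive, DMSO 0.5% negative; run in parallel with 48 h PbLuc assay at 37 °C, 5% CO2; viability by CellTiter-Glo luminescence, normalized to controls.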

First: CC1CCC(O)(CSc2nnnn2C2CC2)CC1 (stereo unspecified)
Second: CC(C)(C)C1SCC(=O)Nc2c1c(O)nn2C1CCCC1 (stereo unspecified)
The cytotoxicity at 10 µM of the first is lower: -1.97% for the first, 3.36% for the second.

First: Cc1nccn1CCCNc1ncccc1C#N
Second: CCn1ccnc1CN1CCN(Cc2cc(C#N)ccc2F)CC1
The cytotoxicity at 10 µM of the first is lower: -9.09% for the first, -7.19% for the second.

First: O=C(c1cncs1)N1CCOCC(Cc2ccccn2)C1 (stereo unspecified)
Second: O=C(Cc1cn2ccsc2n1)N1CCCC(n2cccn2)C1 (stereo unspecified)
The cytotoxicity at 10 µM of the first is higher: 0.105% for the first, -13.6% for the second.

Compared with `COc1ccccc1OCCNc1snc(Cl)c1C#N`, `CCC1C=CCN1C(=O)c1cc(COc2ccccc2OC)[nH]n1` (stereo unspecified) is lower in cytotoxicity at 10 µM: 20.5% for the first, 2.93% for the second.

First: Cc1cnc2cc(C3CCN(C(=O)c4ccncc4)CC3)[nH]c2n1
Second: COc1ccc(C(=O)N2CCC(Nc3cccnn3)CC2)cn1
The cytotoxicity at 10 µM of the first is lower: -22.1% for the first, 4.07% for the second.

First: CN(C)C[C@@H]1C[C@@H]2CN(C(=O)c3ccoc3)CC[C@@H]2N1CC1CC1
Second: CC(C)CC(O)C1CCN(C(=O)c2coc(CN3CCOCC3)c2)CC1 (stereo unspecified)
The cytotoxicity at 10 µM of the first is higher: 6.71% for the first, -7.27% for the second.

Going from `CCNc1cc2c(nn1)CCN(C(=O)Cc1ccc(C)s1)C2` to `CCNc1cc2c(nn1)CCN(C(=O)C1COc3ccccc3C1)C2` (stereo unspecified), the cytotoxicity at 10 µM falls from -0.375% to -4.83%.

First: Cc1cc(C)n(-c2cccc(NC(=O)N3CCC[C@@H]3CO)c2)n1
Second: CCC(CC)c1cc(CNC(=O)N2CCC[C@@H]2CO)on1
The cytotoxicity at 10 µM of the first is higher: 13.9% for the first, -5.16% for the second.

First: CCc1cc(NC2CCS(=O)(=O)CC2)nc(N2CCCCC2)n1
Second: c1nc(N2CCCC2)ncc1CN1CCCC(CN2CCCCC2)C1 (stereo unspecified)
The cytotoxicity at 10 µM of the first is lower: -15.8% for the first, -5.45% for the second.

Going from `CCn1c(=O)c2cc(S(N)(=O)=O)ccc2n(CC)c1=O` to `CS(=O)(=O)Cc1ccc(C(=O)Nc2ccc3c(c2)C(=O)NC3)cc1`, the cytotoxicity at 10 µM rises from -13.4% to 10.8%.

Going from `CC(C)N(CC(N)=O)Cc1csc(-c2ncccn2)n1` to `CCCc1ccc(CN2CCN(c3ncccn3)[C@@H]3CS(=O)(=O)C[C@@H]32)o1`, the cytotoxicity at 10 µM falls from 5.85% to 1.66%.

Going from `CCOc1cncc(N(C)CC(=O)NC)n1` to `CCOc1ccc(CNC(=O)N(C)Cc2ncnn2C)cc1C`, the cytotoxicity at 10 µM falls from 2.16% to -16%.

First: Cc1ccc(C(=O)N2CCC3(CC2)CCN(CCN(C)C)C3=O)cn1
Second: Cc1ccc(OC2(C(=O)O)CCN(C(=O)CCc3ccco3)CC2)cn1
The cytotoxicity at 10 µM of the first is higher: 5.36% for the first, 1.33% for the second.

Going from `CC(C)N(CCO)C(=O)C1CCC(=O)N(CCc2cccc(F)c2)C1` (stereo unspecified) to `CC(C)COC(=O)N1CC(=O)N(CCc2ccccc2)CC(O)C1` (stereo unspecified), the cytotoxicity at 10 µM falls from -6.95% to -16.6%.

First: Cc1ccc(N2CCCc3sc(C(=O)NCc4ccncc4)nc32)nn1
Second: CNc1cc(CNC(=O)c2cccnc2)nc(-c2ccncc2)n1
The cytotoxicity at 10 µM of the first is higher: 14.6% for the first, -9.88% for the second.

Going from `c1ccc(CN2CCCC2)c(CNc2cncc3nnnn23)c1` to `CN(c1cccnn1)[C@@H]1CC[C@@H]2CN(Cc3ccccc3C(=O)O)C[C@@H]21`, the cytotoxicity at 10 µM rises from 0.351% to 7.43%.

Going from `CCCc1nc2c(c(C)c(C)n2Cc2ccccn2)c(N)c1CC` to `OCCOCc1n[nH]c2c1CN(Cc1ccccn1)C2`, the cytotoxicity at 10 µM falls from 23.3% to -112%.

Going from `Cc1ccc(NC(=O)N2CCC(CO)(Nc3ccccc3)CC2)cc1` to `O=C(Nc1ccccc1)C1CN(Cc2ccsc2)CC12CCOCC2` (stereo unspecified), the cytotoxicity at 10 µM rises from -0.405% to 6.58%.

Compared with `O=C(CCc1nc2cc(Br)cnc2[nH]1)NCCCn1ccnc1`, `Cn1c(-c2ccccc2Cl)nc2cc(C(=O)NCCOCCO)cnc21` is lower in cytotoxicity at 10 µM: 0.905% for the first, -0.951% for the second.

Compared with `COc1ccc(CCN(C)C(=O)CN2C(=O)OC[C@@H]2C(C)C)cc1OC`, `COc1cc(CO)ccc1OCc1nc(C2CC2)no1` is higher in cytotoxicity at 10 µM: -11% for the first, 6.37% for the second.

Going from `Cc1ccc(F)c(OC2(C(=O)O)CCN(C(=O)c3ccco3)CC2)c1` to `O=C(CCc1cscn1)N1CCC(C(=O)O)(c2ccccc2)CC1`, the cytotoxicity at 10 µM falls from 5.99% to -5.36%.

First: CCN1CCN(C2CCN(C(C(N)=O)c3ccc(F)cc3)CC2)C1=O (stereo unspecified)
Second: O=C1CN([C@@H]2CC[C@@H](NS(=O)(=O)c3ccc(F)cc3)[C@H]2O)CCN1
The cytotoxicity at 10 µM of the first is lower: -20% for the first, -2.11% for the second.

Going from `COc1ccccc1NCC(=O)Nc1cnn(Cc2ccccn2)c1` to `CCOc1ccccc1C(CC(=O)Nc1ccncc1)NC(C)=O` (stereo unspecified), the cytotoxicity at 10 µM falls from -0.53% to -12.6%.

Going from `OCC(O)CSCc1nnc(-c2cccc(F)c2)o1` (stereo unspecified) to `COc1ccc(-c2nnc(C(C)N3CCOC(C)(C)C3)o2)cc1` (stereo unspecified), the cytotoxicity at 10 µM falls from 15.4% to 2.62%.

Compared with `COc1cc(C(=O)NCC2CCCN(Cc3ccco3)C2)ccn1` (stereo unspecified), `CN(Cc1ccco1)[C@@H]1CN(Cc2cccnc2)[C@@H]2CCCO[C@H]12` is lower in cytotoxicity at 10 µM: -3.94% for the first, -79.8% for the second.

First: O=C(CCSc1ccccc1)NS(=O)(=O)c1ccc2c(c1)OCCO2
Second: NC(=O)C(Cc1ccccc1)NS(=O)(=O)Cc1ccccc1Cl (stereo unspecified)
The cytotoxicity at 10 µM of the first is lower: -5.69% for the first, 7.56% for the second.

Going from `FC(F)CNc1cnc(C2CCNCC2)cn1` to `c1cc(CNc2ncc(-c3cnccn3)c(C3CC3)n2)ccn1`, the cytotoxicity at 10 µM rises from 0.83% to 24%.

Compared with `NC(=O)C1CCN(CCCNC(=O)Nc2nncs2)CC1`, `CC(C)C(NC(N)=O)C(=O)NCc1ccc(N2CCCC2)nc1` (stereo unspecified) is lower in cytotoxicity at 10 µM: -0.165% for the first, -16.9% for the second.

Compared with `Cc1[nH]c(-c2ccccc2)nc1C(=O)N1CC[C@H](CO)[C@@H](O)C1`, `O=C(C1CC1)N1CCN2C[C@@H](CO)[C@H](c3ccccc3)[C@H]2C1` is lower in cytotoxicity at 10 µM: 76.5% for the first, 8.52% for the second.

Compared with `CS(=O)(=O)CCNC(=O)Nc1sc2ccccc2c1Cl`, `O=C(NCCC(O)c1cccs1)c1ccc(Br)o1` (stereo unspecified) is lower in cytotoxicity at 10 µM: 41.7% for the first, -15.2% for the second.

Compared with `COc1ccccc1OC1CCN(c2ccncc2)CC1`, `c1ccc(-c2cc(NCCCC3CCOC3)n3nccc3n2)cc1` (stereo unspecified) is lower in cytotoxicity at 10 µM: 3.33% for the first, -0.309% for the second.

Compared with `CC(=O)N1CCCC1CCc1ccnc(-c2cncnc2)c1` (stereo unspecified), `O=C(c1ccc2[nH]ccc2c1)N1CCCCC1c1nc[nH]n1` (stereo unspecified) is lower in cytotoxicity at 10 µM: 1.24% for the first, -9.04% for the second.

Going from `CN(C)Cc1ccnc(C2CCCN2Cc2cccc(F)c2F)n1` (stereo unspecified) to `O=C(NCc1ccc(OCC2CC2)nc1)c1c(F)cccc1F`, the cytotoxicity at 10 µM falls from 2.22% to 1.49%.

First: CSCC(=O)N1C[C@@H]2CC[C@H]1CN(C1Cc3ccccc3C1)C2
Second: OC[C@H]1CN(C2Cc3ccccc3C2)C[C@H]1CN1CCC(O)CC1
The cytotoxicity at 10 µM of the first is lower: -6.08% for the first, 0.0255% for the second.

Going from `Cc1c(NC(=O)CN2CCN(C3CCCC3)C(=O)C2)cnn1C` to `Cc1cc(C(=O)N2CCCC(n3cccn3)C2)c(C)n1C1CC1` (stereo unspecified), the cytotoxicity at 10 µM falls from 5.25% to -16.7%.

Compared with `OCC1CCN(Cc2cc3c(cc2Br)OCCO3)CC1`, `CC(O)CN1CCC(CNCc2cccc(OC(C)C)c2)CC1` (stereo unspecified) is lower in cytotoxicity at 10 µM: 6.84% for the first, -8.16% for the second.

Going from `O=C(N1CCOCC1)N1CC[C@H]2[C@@H]1CCC(=O)N2c1ccccc1` to `O=C(Nc1ccccc1)N1CCc2nc(C(=O)N3CCCC3)sc2CC1`, the cytotoxicity at 10 µM rises from 6.53% to 11.3%.

First: Cc1cn(Cc2ccccc2)nc1N
Second: Cn1cc(CN2CCC3(CC2)CC(=O)Nc2ccccc23)cn1
The cytotoxicity at 10 µM of the first is lower: -4.66% for the first, 8.49% for the second.

Going from `CC(Cn1cccn1)NC(=O)N1CCN(Cc2cccnc2)CC1` (stereo unspecified) to `CC(Cn1cccn1)NC(=O)c1cc(C2CC2)nc2c1cnn2C` (stereo unspecified), the cytotoxicity at 10 µM rises from -18.2% to 0.351%.

Going from `CCOc1ccc(C(=O)N2C[C@@H]3CC[C@H]2CN(C)C3)cc1OCC` to `CCOc1cc(C)nc(N2CCN(C(=O)c3cc(C)on3)CC2)n1`, the cytotoxicity at 10 µM rises from -15.7% to -1.61%.

Going from `O=c1ccc2c(n1CC1CC1)CCC(NCc1cccs1)C2` (stereo unspecified) to `c1ccc2c(c1)OCCCC2NCc1nnc2n1CCCCC2` (stereo unspecified), the cytotoxicity at 10 µM rises from -111% to -0.044%.

Compared with `CN(C)C(=O)CO[C@H]1CN(Cc2cccc(C#N)c2)[C@@H]2COC[C@H]12`, `CNC(=O)c1cn[nH]c1C1CCN(Cc2cccc(C)c2OC)C1` (stereo unspecified) is lower in cytotoxicity at 10 µM: 11.4% for the first, -23.6% for the second.

First: COc1cc(N2CCC3(CCCN3Cc3cnn(C)c3)CC2)ncn1
Second: Cc1ccc(CN2CCC3(CC2)COCCN3S(C)(=O)=O)o1
The cytotoxicity at 10 µM of the first is lower: 6.5% for the first, 8.86% for the second.

Going from `Cc1nc2c(c(=O)[nH]1)CCN(Cc1ccc3c(c1)CCCN3C)C2` to `Cc1cccc(CN2CC3(CCN(Cc4ccco4)CC3)OCC2=O)n1`, the cytotoxicity at 10 µM rises from -1.87% to 8.1%.

Going from `CC(=O)NCCC(=O)NCc1cc(Br)ccc1OC(F)F` to `NC(=O)N1CCC(NCc2cc(Br)ccc2Cl)CC1`, the cytotoxicity at 10 µM rises from -6.47% to -6.43%.

Going from `COC(=O)c1ccc(OC)c(Cn2cc(N)cn2)c1` to `CCn1cc(-c2n[nH]c(=O)n2-c2ccc(OC)c(OC)c2)c(C)n1`, the cytotoxicity at 10 µM falls from -7.8% to -9.91%.

Compared with `Cn1cnc(S(=O)(=O)N2C[C@H](OCC3CC3)[C@H]3OCCC[C@H]32)c1`, `CN(c1ncc(S(N)(=O)=O)s1)C1CCC1` is higher in cytotoxicity at 10 µM: -149% for the first, 4.13% for the second.

Going from `CCc1noc(CS(=O)(=O)CC=C(C)C)n1` to `CCc1noc(C(C)N2CCC(NS(=O)(=O)c3cccs3)CC2)n1` (stereo unspecified), the cytotoxicity at 10 µM rises from 5.41% to 8.45%.

Compared with `O=S(=O)(CCN1CCOC(Cn2cncn2)C1)c1ccccc1` (stereo unspecified), `Fc1ccc(CNc2ccccc2Cn2cncn2)cc1` is higher in cytotoxicity at 10 µM: -9.78% for the first, -0.719% for the second.

First: CC(=O)N1N=C(c2ccco2)OC1C(=O)NCCc1ccc(F)cc1 (stereo unspecified)
Second: COC(CNC(=O)c1ccc(NC(C)=O)cc1)c1cccc(Cl)c1 (stereo unspecified)
The cytotoxicity at 10 µM of the first is lower: -1.92% for the first, 7.72% for the second.

First: Cc1ccc(CNC(=O)c2cc(Cn3ccnc3C(C)C)[nH]n2)o1
Second: Cc1cc(NCc2ccco2)nc2[nH]nc(N)c12
The cytotoxicity at 10 µM of the first is higher: 3.42% for the first, -43.6% for the second.

First: Cc1noc(C)c1CN(C)C(=O)c1ccc(O)nc1
Second: CNc1ccnc(N(C)Cc2cc(-c3cccs3)n[nH]2)n1
The cytotoxicity at 10 µM of the first is lower: -9.71% for the first, -4.57% for the second.

Compared with `CSCCc1nc(C(C)C)nn1-c1ccncc1C`, `COc1cccc(-c2nc(CNCCc3cccnc3)cs2)c1` is lower in cytotoxicity at 10 µM: 1.63% for the first, -1.77% for the second.

Going from `Cc1cc(N(C)C)nc(NC2CCc3nc(C)nn3C2)n1` (stereo unspecified) to `CN(C)Cc1ccc(CNC(=O)NCC2(C)CCCS2)cc1` (stereo unspecified), the cytotoxicity at 10 µM falls from 5.56% to -12.9%.

First: c1ccn(Cc2noc3c2CN(Cc2ccsc2)CC3)c1
Second: O[C@@H]1C[C@@H](c2nc(-c3cccnc3)no2)N(C2CCOCC2)C1
The cytotoxicity at 10 µM of the first is higher: 9.37% for the first, -4.03% for the second.

With `Cc1ccoc1C(=O)N1CCC(n2cc(CO)nn2)CC1` the cytotoxicity at 10 µM was -1.52%.
